For orientation: inhibition means the share of the control response that was lost under treatment.

The source of these data is PubChem BioAssay AID588806 (The Scripps Research Institute Molecular Screening Center, 2011).

The assay has as its target Palmitoyl-protein thioesterase ABHD10, mitochondrial (Mus musculus) (UniProt Q6PE15). Kind of assay: in situ ABHD10 inhibition, late-stage follow-up, PME-1 inhibitor project, cell-based, competitive gel ABPP, fluorescence, mouse (AID 588806). The following applies: BW5147 mouse T cells, in situ FP-Rh gel ABPP, 4 h, stronger effect = higher value. The procedure, abridged: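 Assay system – in situ endogenous ABHD10, murine T cells derived from BW5147 · Compound – three test concentrations per compound, 0.25, 0.1 and 0.05 µM · Times – compound 4 h 37 °C, probe 30 min 25 °C · Signal – SDS-PAGE separation with in-gel fluorescence scanning of probe-labelled bands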

Chain of Palmitoyl-protein thioesterase ABHD10, mitochondrial (Mus musculus) (Q6PE15 whole entry, looked up): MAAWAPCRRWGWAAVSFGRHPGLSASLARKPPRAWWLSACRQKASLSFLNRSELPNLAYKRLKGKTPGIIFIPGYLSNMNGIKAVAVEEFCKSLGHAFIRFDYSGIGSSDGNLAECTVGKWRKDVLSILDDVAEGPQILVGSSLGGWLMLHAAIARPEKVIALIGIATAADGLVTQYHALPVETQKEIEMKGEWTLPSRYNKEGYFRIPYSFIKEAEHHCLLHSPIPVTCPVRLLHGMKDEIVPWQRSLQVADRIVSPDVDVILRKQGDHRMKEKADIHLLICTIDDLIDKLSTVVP

In the case of `C=CCOC(=O)N1C(=O)[C@@](CC)(c2ccc(C)cc2)N1C(=O)OCC=C`, the inhibition (at 0.25 µM) was 70%; the inhibition (inhibition, at 0.05 µM) was determined as 40%; the inhibition (inhibition, at 0.1 µM) was 60%.
Taken in the same sequence, the figures for `CC[C@@]1(c2ccc(C)cc2)C(=O)N(C(=O)OC(C)C)N1C(=O)OC(C)C` were 90%, 75% and 70%.
Taken in the same sequence, the figures for `CCCOC(=O)N1C(=O)[C@@](CC)(c2ccc(C)cc2)N1C(=O)OCCC` were 90%, 60% and 80%.
